Assay results: paper PMC8009840 (Bioorganic chemistry, 2021)

Key:
KOR [1] = molecular target: KOR (Mus musculus, UniProt P33534); test: Competitive radioligand binding assay, KOR; parameters: species or system mice; details: for Selectivity δ/κ: Ki ratio DOR/KOR; for Selectivity μ/κ: Ki ratio MOR/KOR
Procedure, shortened: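 Competition binding on membranes (30 μg protein) from CHO cells expressing mouse KOR or MOR, or human DOR. [3H]diprenorphine labels KOR and DOR, and [3H]naloxone labels MOR. Varied test compound in TME buffer (50 mM Tris, 3 mM MgCl2, 0.2 mM EGTA, pH 7.4), 1.5 h, 30 °C, then filtration. Nonspecific binding: 5 μM U50,488 (KOR), DAMGO (MOR), SNC80 (DOR). IC50 by nonlinear regression, converted to Ki by Cheng-Prusoff; selectivity as Ki ratios.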

human KOR = human KOR (Homo sapiens, UniProt P41145); test: [35S]-GTPγS functional assay, KOR-expressed CHO cell membranes; type: biochemical; details: for EC50: read-out: KOR [35S]-GTPγS binding EC50, mean ± SEM, at least three experiments; for KOR [35S]-GTPγS binding % Emax of U50,488H: relative to full agonist U50,488H (5 μM)
Procedure, shortened: (§1)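 CHO membranes (10 μg protein) incubated 1 h at 30 °C with varied test compound, GDP (15 μM) and 80 pM [35S]GTPγS; nonspecific binding with 10 μM unlabelled GTPγS. Full agonist at 5 μM for the maximal response: U50,488H (KOR), DAMGO (MOR), DPDPE (DOR). Emax is net-stimulated binding as % of that full-agonist stimulation. Mean ± SEM of at least three experiments.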

rat MOR = rat MOR (Rattus norvegicus, UniProt P33535); test: [35S]-GTPγS functional assay, MOR-expressed CHO cell membranes; type: biochemical; details: for EC50: read-out: MOR [35S]-GTPγS binding EC50, mean ± SEM, at least three experiments; for MOR [35S]-GTPγS binding % Emax of DAMGO: relative to full agonist DAMGO (5 μM)
Procedure, shortened: as §1

mouse DOR = mouse DOR (Mus musculus, UniProt P32300); test: [35S]-GTPγS functional assay, DOR-expressed CHO cell membranes; type: biochemical; details: for EC50: read-out: DOR [35S]-GTPγS binding EC50, mean ± SEM, at least three experiments; for DOR [35S]-GTPγS binding % Emax of DPDPE: relative to full agonist DPDPE (5 μM)
Procedure, shortened: as §1

KOR [2] = details: cited from earlier work
MOR = details: read-out: MOR Ki; cited from earlier work

Row | Compound | Selectivity δ/κ (KOR [1]) | Selectivity μ/κ (KOR [1]) | EC50 (human KOR) | KOR [35S]-GTPγS binding % Emax of U50,488H (human KOR) | EC50 (rat MOR) | MOR [35S]-GTPγS binding % Emax of DAMGO (rat MOR) | EC50 (mouse DOR) | DOR [35S]-GTPγS binding % Emax of DPDPE (mouse DOR) | μ/κ Ki ratio (KOR [2]) | Ki (KOR [2]; read-out: KOR Ki) | Ki (MOR)
1 | COc1cc(C(=O)N[C@@H]2CC[C@@]3(O)[C@H]4Cc5cccc6c5[C@@]3(CCN4CC3CC3)[C@H]2O6)ccn1 [Compound 6e, 17-Cyclopropylmethyl-4,5α-epoxy-14β-hydroxy-6β-{[4′-(2′-methoxypyridyl)]carboxamido}morphinan] | 67.9 | 0.53 | – | – | – | – | – | – | – | – | –
2 | N#Cc1cc(C(=O)N[C@@H]2CC[C@@]3(O)[C@H]4Cc5cccc6c5[C@@]3(CCN4CC3CC3)[C@H]2O6)ccn1 [Compound 6c, 17-Cyclopropylmethyl-4,5α-epoxy-14β-hydroxy-6β-{[4′-(2′-cyanopyridyl)]carboxamido}morphinan] | 551 | 9.5 | 92 ± 8.47 nM | 100.20 ± 2.37% | 338 ± 31.1 nM | 26.48 ± 3.73% | 1850 ± 152 nM | 113.90 ± 3.10% | – | – | –
3 | Cl.O=C(N[C@@H]1CC[C@@]2(O)[C@H]3Cc4cccc5c4[C@@]2(CCN3CC2CC2)[C@H]1O5)c1ccnc(Cl)c1 [Compound 6a, 17-Cyclopropylmethyl-4,5α-epoxy-14β-hydroxy-6β-{[4′-(2′-chloropyridyl)]carboxamido}morphinan hydrochloride] | 203 | 1.8 | – | – | – | – | – | – | – | – | –
4 | Cc1cc(C(=O)N[C@@H]2CC[C@@]3(O)[C@H]4Cc5cccc6c5[C@@]3(CCN4CC3CC3)[C@H]2O6)ccn1 [Compound 6d, 17-Cyclopropylmethyl-4,5α-epoxy-14β-hydroxy-6β-{[4′-(2′-methylpyridyl)]carboxamido}morphinan] | 38.0 | 0.41 | – | – | – | – | – | – | – | – | –
5 | O=C(N[C@@H]1CC[C@@]2(O)[C@H]3Cc4cccc5c4[C@@]2(CCN3CC2CC2)[C@H]1O5)c1ccnc(Br)c1 [Compound 6b, 17-Cyclopropylmethyl-4,5α-epoxy-14β-hydroxy-6β-{[4′-(2′-bromopyridyl)]carboxamido}morphinan] | 280 | 3.3 | 81.9 ± 9.09 nM | 99.27 ± 2.79% | 291 ± 42 nM | 33.62 ± 3.92% | 2680 ± 689 nM | 145.10 ± 12.31% | – | – | –
6 | CN(C(=O)/C=C/c1ccoc1)[C@@H]1CC[C@@]2(O)[C@H]3Cc4cccc5c4[C@@]2(CCN3CC2CC2)[C@H]1O5 [CT-18] | – | – | – | – | – | – | – | – | 355 | 1.5 nM | 533 nM
